Screening data (PubChem BioAssay)
AHR activator = activators of human aryl hydrocarbon receptor; AHR-responsive luciferase reporter cells, luminescence; 320,000 compounds, 2.5% hits; AID 2796; activation, % at 5 µM; in the data active means activation above about 47%
Target sequence (P35869 whole entry, looked up): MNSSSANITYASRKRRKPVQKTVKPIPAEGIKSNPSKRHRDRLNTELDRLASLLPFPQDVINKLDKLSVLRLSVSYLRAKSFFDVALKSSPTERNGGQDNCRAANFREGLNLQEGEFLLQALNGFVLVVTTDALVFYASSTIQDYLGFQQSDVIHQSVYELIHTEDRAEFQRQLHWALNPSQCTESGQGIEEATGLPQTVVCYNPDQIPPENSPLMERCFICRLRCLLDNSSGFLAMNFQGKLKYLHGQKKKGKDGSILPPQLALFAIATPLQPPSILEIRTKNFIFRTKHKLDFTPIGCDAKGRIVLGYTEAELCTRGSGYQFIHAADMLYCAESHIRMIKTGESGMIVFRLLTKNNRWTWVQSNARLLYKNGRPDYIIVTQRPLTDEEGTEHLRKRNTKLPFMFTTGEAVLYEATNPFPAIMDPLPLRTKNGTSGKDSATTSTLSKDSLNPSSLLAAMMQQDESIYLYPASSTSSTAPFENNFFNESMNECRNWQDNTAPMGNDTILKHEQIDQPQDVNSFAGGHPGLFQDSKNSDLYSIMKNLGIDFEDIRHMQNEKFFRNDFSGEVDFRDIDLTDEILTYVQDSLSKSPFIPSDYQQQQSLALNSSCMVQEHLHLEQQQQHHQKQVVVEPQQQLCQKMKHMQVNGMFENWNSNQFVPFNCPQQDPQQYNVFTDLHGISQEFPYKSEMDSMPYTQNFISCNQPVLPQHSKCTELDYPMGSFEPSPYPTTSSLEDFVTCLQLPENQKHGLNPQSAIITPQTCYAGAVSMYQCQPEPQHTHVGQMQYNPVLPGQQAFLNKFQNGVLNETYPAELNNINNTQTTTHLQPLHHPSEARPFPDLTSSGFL
SR-BI DiI-HDL act = enhances SR-BI lipid uptake from DiI-HDL; CHO ldlA[mSR-BI] cells, DiI-HDL uptake fluorescence, 3 h; 100 = double the neutral-control signal; activation, % at 12.5 µM; 320,000 compounds, 0.096% hits;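 active means mean replicate activation of at least 60% and every replicate at or above 60%; inconclusive means mean or all-replicate condition met, but not both; inactive means mean below 60% and not all replicates reaching 60%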
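System: LDL receptor-deficient CHO ldlA cells overexpressing murine SR-BI | Timing: 3 h uptake period with compound, 37 °C | Medium: HEPES-buffered (25 mM, pH 7.4) F12 plus 0.5% BSA | Dosing: Single-point compound dose | Signal: Bottom-read fluorescence, 550/595 nm | Read-out: Retained DiI signal reflecting DiI-HDL uptake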
FXN GAA850 act = increases GAA850 frataxin promoter reporter activity. activation, % at 6 µM. HEK293 lucGAA850 FXN promoter luciferase reporter, 24 h; percent of 10 µM SAHA response. 360,000 compounds, 0.56% hits;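 active means activation above the average of all compounds screened plus 3 SD, cutoff fixed separately per campaign, cut at about 7.5% in these data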
SR-BI HDL uptake = blocks mouse SR-BI lipid uptake from DiI-HDL | Q61009 | ldlA[mSR-BI] CHO cells, DiI-HDL uptake fluorescence, 3 h | inhibition, % at 12.5 µM | 320,000 compounds, 0.96% hits | AID 488896;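 active means mean replicate inhibition of at least 70% and a set share of replicates each scoring 70 or more; inconclusive means meets just one of the two criteria; inactive means fails both criteria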
GASC-1 inh = human JMJD2C demethylase inhibition; GST-JMJD2C(1-420) H3K9me3 demethylation, DELFIA europium; inhibition, % at 2.35 µM; 330,000 compounds, 0.069% hits; AID 2099;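 active means more than half of a compound's replicate wells show inhibition beyond 50%, single wells judged on their own value; inconclusive means some, but no more than half, of replicates pass 50% inhibition; inactive means no replicate passes 50% inhibition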;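 further: signal counts dimethyl H3K9 product captured on neutravidin plate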
A number is an active result; - = inactive; ? = inconclusive; . = no result given. An excerpt weighted towards active compounds, which were near 3.7% of everything screened.

SMILES	AHR activator	SR-BI DiI-HDL act	FXN GAA850 act	SR-BI HDL uptake	GASC-1 inh
CCC(C)(C)NC(=O)CN(C(=O)C(=O)Nc1ccc2c(c1)OCCO2)C1CC1	-	-	-	-	-
Oc1ccccc1C1=NN(c2ccccc2)C(c2ccc(F)cc2)C1 (configuration not stated)	.	-	-	74	-
CC(OC(=O)Cc1n[nH]c(=O)c2ccccc12)C(=O)Nc1ccc(F)cc1 (configuration not stated)	-	-	-	-	-
CCc1c(C)nc2cc(-c3ccc(OC)c(OC)c3)nn2c1NCC1CC1	-	-	-	88.8	-
C=C[C@@H](C)N(Cc1ccc(OC)cc1)S(=O)(=O)N(Cc1ccccc1)[C@H](C=C)C(C)C	-	-	-	-	-
CC(SC1=NCCS1)C(=O)Nc1nnc(-c2ccc(Cl)cc2)s1 (configuration not stated)	-	-	-	-	-
C/C(=N\Nc1nc(C(=O)O)cs1)c1ccccc1	-	.	.	.	-
O=C(O)c1cccc(NC(=S)NC(=O)c2cccc(OCc3ccccc3)c2)c1	-	68.1	-	-	-
COC(=O)c1nnn(-c2ccsc2C(=O)OC)c1C(=O)OC	-	-	-	-	-
COc1cc2c(cc1NC(=S)Nc1cccc3ccccc13)oc1ccccc12	71.6	-	-	76.8	-
CC(C)Cc1nnc(NC(=O)CCC(=O)N2CCN(Cc3ccccc3)CC2)s1	-	-	-	-	-
Cc1ccc(-c2cc(-c3ccc4c(c3)OCO4)c(C#N)c(N)n2)o1	75	-	-	-	-
Cc1cc(NCCCn2ccnc2)n2nc(C)c(-c3ccc(Cl)cc3)c2n1	48.4	-	-	-	-
CCOCC(=O)Nc1c(C(=O)Nc2ccc3c(c2)OCCO3)oc2ccccc12	64.9	-	-	-	-
Cc1cc(NC(=O)C(C)Oc2ccc(C(C)(C)C)cc2)no1 (configuration not stated)	-	-	-	-	-
Oc1c(N=Nc2ccccn2)ccc2ccccc12	67.8	-	-	134.4	-
Cc1ccc(F)cc1NC(=O)CSCc1nc2sc(C)c(C)c2c(=O)[nH]1	-	-	-	-	-
COCCn1cc(-c2csc(N)n2)c2ccccc21	-	-	-	-	-
CC(=O)c1cccc(NC(=O)Nc2csc3c2CCCC3)c1	-	-	-	75	-
Cc1ccc(NC(=O)Cn2c(-c3ccc(F)cc3)cnc2SCC(=O)Nc2c(C)cccc2C)cc1	-	-	-	-	-
COc1ccc(COc2cc(-c3cccc(OC)c3)nc3ccc(NC(=O)c4ccc(C)cc4)cc23)cc1	-	-	-	71.8	-
CSc1ccccc1-c1cnc(NC(C)=O)cn1	.	.	-	.	.
Cc1c(=O)n(OCc2ccccn2)c2ccccc2[n+]1[O-]	51.6	-	-	-	-
CC(/C=C/C=C/c1ccccc1)=N/NC(=O)CNc1ccc(C)cc1	-	-	-	-	-
C=C1c2cccc(OC)c2O[C@H](C(=O)OCC)[C@@H]1CC(CC)CCCC (some centres not stated)	.	-	-	84.5	.
SMILES	AHR activator	SR-BI DiI-HDL act	FXN GAA850 act	SR-BI HDL uptake	GASC-1 inh
COc1c(CC=C(C)C)c(O)cc2oc(=O)c3c4ccc(O)cc4oc3c12	-	.	-	.	-
Fc1ccccc1-c1nc(-c2ccc(Cl)cc2)no1	85.4	-	-	-	-
Nc1nc(=O)n(C2CCCCO2)cc1Br (configuration not stated)	.	-	-	-	.
COc1cccc(C(C(=O)NC2CCCC2)N(C(=O)c2ccco2)c2ccc(C(C)=O)cc2)c1OC (configuration not stated)	-	234	-	-	-
Nc1nnc(SCC(=O)Nc2sc3c(c2C(=O)c2ccccc2)CCCC3)s1	-	-	-	-	-
O=C(Nc1nc2c(cc3c4c(cccc42)CC3)s1)c1ccccc1Cl	-	-	-	76	-
Cc1sc(N/N=C/c2cccs2)nc1-c1ccccc1	78	-	-	73	-
CCOc1ccccc1NC(=O)Nc1ccc(Cl)cc1	53	-	-	?	-
CN(C)S(=O)(=O)c1ccc(C(=O)NCCN2C(=O)S/C(=C\c3cccnc3)C2=O)cc1	-	-	-	-	-
O=C1CN(C(=O)CCCc2c[nH]c3ccccc23)c2ccccc2N1	-	-	-	-	54
Cc1cc(OCc2cc(C(=O)N(C)C3CCOC3)no2)cc(C)c1Cl (configuration not stated)	-	-	-	-	-
C[C@H](CO)N1C[C@H](C)[C@H](CN(C)Cc2cncnc2)Oc2cc(Br)ccc2S1(=O)=O	.	.	-	.	.
Cc1ccc(OCCCC(=O)Nc2cc(Cl)ccc2-n2cncn2)cc1	-	-	-	-	-
CCCc1c(C(=O)N/N=C/c2ccccc2OCc2ccc(F)cc2)nnn1-c1nonc1N	-	-	-	84.7	-
